Reference: ChEMBL document CHEMBL4033795, “Design, Synthesis, and Structure-Activity Relationship Study of 2-Oxo-3,4-dihydropyrimido[4,5- d]pyrimidines as New Colony Stimulating Factor 1 Receptor (CSF1R) Kinase Inhibitors” (J Med Chem, 2018)

Assays:
[1] = target: Epidermal growth factor receptor (Homo sapiens, UniProt P00533); assay: Inhibition of recombinant human wild type GST-tagged EGFR cytoplasmic domain (668 to 1210 residues) expressed in baculovirus using tyr4 peptide as substrate after 1 hr by FRET-based Z'-Lyte assay
[2] = system: Rattus norvegicus; assay: AUC (0 to infinity) in Sprague-Dawley rat at 25 mg/kg administered via oral gavage measured up to 72 hrs by LC/MS analysis; assay type: ADME, organism-based; parameters: dose 25 mg/kg, route oral, time infinity; conditions: in vivo
Summary of the method: (§1)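 Male Sprague-Dawley rats, 4–6 weeks old, acclimatised 1 week, were dosed iv at 5 mg/kg or by oral gavage at 25 mg/kg. Vehicle was 2% DMSO, 4% EtOH, 4% castor oil, 90% H2O. Blood was drawn by orbital sinus puncture from 2 min to 72 h into heparinized tubes. Plasma was assayed by LC/MS with propranolol as internal standard. Three animals per group.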

[3] = Half life in Sprague-Dawley rat at 5 mg/kg, iv measured up to 72 hrs by LC/MS analysis; assay type: ADME, organism-based; conditions: in vivo; summary of the method: as §1
[4] = Oral bioavailability in Sprague-Dawley rat at 25 mg/kg administered via gavage measured up to 72 hrs by LC/MS analysis; assay type: ADME, organism-based; conditions: in vivo; summary of the method: as §1
[5] = target: Platelet-derived growth factor receptor alpha (Homo sapiens, UniProt P16234); assay: Inhibition of recombinant cytoplasmic human GST-tagged PDGFRalpha expressed in baculovirus using poly (4:1 Glu, Tyr) peptide as substrate after 1 hr by ADP-Glo assay
[6] = target: Platelet-derived growth factor receptor beta (Homo sapiens, UniProt P09619); assay: Inhibition of recombinant human PDGFRbeta expressed in baculovirus using poly (4:1 Glu, Tyr) peptide as substrate after 1 hr by ADP-Glo assay
[7] = target: Fibroblast growth factor receptor 4 (Homo sapiens, UniProt P22455); assay: Inhibition of cytoplasmic recombinant human His-tagged FGFR4 ([…] residues) expressed in baculovirus using tyr4 peptide as substrate after 1 hr by FRET-based Z'-Lyte assay
[8] = target: Vascular endothelial growth factor receptor 2 (Homo sapiens) (UniProt P35968); assay: Inhibition of human KDR (R787 to P1253 residues) expressed in mammalian expression system at 100 nM by KINOMEscan assay relative to control
[9] = target: Tyrosine-protein kinase Lyn (Homo sapiens) (UniProt P07948); assay: Inhibition of recombinant human LYN-A expressed in bacterial expression system at 100 nM by KINOMEscan assay relative to control
[10] = target: Tyrosine-protein kinase Lyn (Homo sapiens) (UniProt P07948); assay: Inhibition of recombinant human LYN-B expressed in bacterial expression system at 100 nM by KINOMEscan assay relative to control
[11] = target: Ephrin type-A receptor 8 (Homo sapiens) (UniProt P29322); assay: Inhibition of recombinant human EPHA8 (Q608 to C920 residues) expressed in bacterial expression system at 100 nM by KINOMEscan assay relative to control
[12] = system: RAW264.7; assay: Antimigratory activity against mouse RAW264.7 cells assessed as inhibition of human LNCaP-MDV-CM mediated macrophage migration at 0.625 uM after 24 hrs by crystal violet staining based transwell assay relative to control; assay type: functional; conditions: RAW264.7, 24 h
Summary of the method: (§2)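 RAW264.7 cells, (2−4) × 10^5, were placed serum-free in the upper insert of a transwell. The lower chamber held conditioned medium from LNCaP cells grown 48 h in 10% FBS RPMI 1640 with 10 μM MDV3100 or DMSO. Compound at 0.625–5.0 μM was added to the top chamber for 24 h at 37 °C. Migrated cells were fixed in methanol, stained with 0.25% crystal violet and counted in six random fields at 200×. Three independent experiments.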

[13] = system: RAW264.7; assay: Antimigratory activity against mouse RAW264.7 cells assessed as inhibition of human LNCaP-MDV-CM mediated macrophage migration at 1.25 uM after 24 hrs by crystal violet staining based transwell assay relative to control; assay type: functional; conditions: RAW264.7, 24 h; summary of the method: as §2
[14] = system: RAW264.7; assay: Antimigratory activity against mouse RAW264.7 cells assessed as inhibition of human LNCaP-MDV-CM mediated macrophage migration at 2.5 uM after 24 hrs by crystal violet staining based transwell assay relative to control; assay type: functional; conditions: RAW264.7, 24 h; summary of the method: as §2
[15] = system: RAW264.7; assay: Downregulation of VEGFA mRNA expression in mouse RAW264.7 cells after 48 hrs by qRT-PCR analysis relative to DMSO; assay type: functional, cell-based
Summary of the method: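 RAW264.7 macrophages were treated 48 h with compound at 0.08, 0.4 or 2.0 μM, or DMSO vehicle. Total RNA was extracted with TRIzol and transcripts were quantified by qRT-PCR using gene-specific primers. Run three times, each in triplicate.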

[16] = system: RAW264.7; assay: Inhibition of protumorigenic potential of mouse RAW264.7 cells assessed as abrogation of human LNCAP cell growth enhancement of macrophages at 0.016 uM co-cultured for 48 hrs by CCK8 assay relative to control; assay type: functional; conditions: RAW264.7, 48 h
Summary of the method: (§3)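 LNCaP cells, (2−4) × 10^5, were seeded in the lower transwell chamber. After 2 h, (1−2) × 10^6 RAW264.7 cells were added in a 0.4 μm insert. Compound at 0.016–2.0 μM was added to the top chamber and cells were cocultured 48 h at 37 °C. LNCaP cells were then imaged and counted by CCK8. Run three times, each in triplicate.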

[17] = system: RAW264.7; assay: Inhibition of protumorigenic potential of mouse RAW264.7 cells assessed as abrogation of human LNCAP cell growth enhancement of macrophages at 0.08 uM co-cultured for 48 hrs by CCK8 assay relative to control; assay type: functional; conditions: RAW264.7, 48 h; summary of the method: as §3
[18] = organism: Homo sapiens; assay: Selectivity ratio of IC50 for recombinant cytoplasmic human His-tagged KIT expressed in baculovirus to IC50 for recombinant human His-tagged CSF1R cytoplasmic domain (538 to 910 residues) expressed in baculovirus
[19] = organism: Homo sapiens; assay: Selectivity ratio of IC50 for recombinant human PDGFRbeta expressed in baculovirus to IC50 for recombinant human His-tagged CSF1R cytoplasmic domain (538 to 910 residues) expressed in baculovirus
[20] = system: RAW264.7; assay: Inhibition of protumorigenic potential of mouse RAW264.7 cells assessed as abrogation of human LNCAP cell growth enhancement of macrophages co-cultured for 48 hrs by CCK8 assay; assay type: functional, cell-based; summary of the method: as §3

Chain of Tyrosine-protein kinase Lyn (Homo sapiens) (P07948 2-512 limits assumed): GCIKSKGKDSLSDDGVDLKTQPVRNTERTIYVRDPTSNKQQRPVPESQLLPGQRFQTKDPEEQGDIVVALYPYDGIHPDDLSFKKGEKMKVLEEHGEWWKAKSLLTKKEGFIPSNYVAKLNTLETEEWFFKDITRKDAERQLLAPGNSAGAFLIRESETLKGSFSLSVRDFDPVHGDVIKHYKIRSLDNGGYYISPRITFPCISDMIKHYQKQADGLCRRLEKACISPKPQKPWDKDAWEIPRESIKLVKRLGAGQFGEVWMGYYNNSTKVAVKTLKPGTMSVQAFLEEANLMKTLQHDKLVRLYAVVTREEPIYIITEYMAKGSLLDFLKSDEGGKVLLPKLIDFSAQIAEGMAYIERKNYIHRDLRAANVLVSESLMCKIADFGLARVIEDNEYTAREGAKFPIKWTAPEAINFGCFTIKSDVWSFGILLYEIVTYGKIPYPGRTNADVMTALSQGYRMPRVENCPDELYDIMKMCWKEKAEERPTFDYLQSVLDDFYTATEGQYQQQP
Chain of Ephrin type-A receptor 8 (Homo sapiens) (P29322 whole entry, the tested form may be a part): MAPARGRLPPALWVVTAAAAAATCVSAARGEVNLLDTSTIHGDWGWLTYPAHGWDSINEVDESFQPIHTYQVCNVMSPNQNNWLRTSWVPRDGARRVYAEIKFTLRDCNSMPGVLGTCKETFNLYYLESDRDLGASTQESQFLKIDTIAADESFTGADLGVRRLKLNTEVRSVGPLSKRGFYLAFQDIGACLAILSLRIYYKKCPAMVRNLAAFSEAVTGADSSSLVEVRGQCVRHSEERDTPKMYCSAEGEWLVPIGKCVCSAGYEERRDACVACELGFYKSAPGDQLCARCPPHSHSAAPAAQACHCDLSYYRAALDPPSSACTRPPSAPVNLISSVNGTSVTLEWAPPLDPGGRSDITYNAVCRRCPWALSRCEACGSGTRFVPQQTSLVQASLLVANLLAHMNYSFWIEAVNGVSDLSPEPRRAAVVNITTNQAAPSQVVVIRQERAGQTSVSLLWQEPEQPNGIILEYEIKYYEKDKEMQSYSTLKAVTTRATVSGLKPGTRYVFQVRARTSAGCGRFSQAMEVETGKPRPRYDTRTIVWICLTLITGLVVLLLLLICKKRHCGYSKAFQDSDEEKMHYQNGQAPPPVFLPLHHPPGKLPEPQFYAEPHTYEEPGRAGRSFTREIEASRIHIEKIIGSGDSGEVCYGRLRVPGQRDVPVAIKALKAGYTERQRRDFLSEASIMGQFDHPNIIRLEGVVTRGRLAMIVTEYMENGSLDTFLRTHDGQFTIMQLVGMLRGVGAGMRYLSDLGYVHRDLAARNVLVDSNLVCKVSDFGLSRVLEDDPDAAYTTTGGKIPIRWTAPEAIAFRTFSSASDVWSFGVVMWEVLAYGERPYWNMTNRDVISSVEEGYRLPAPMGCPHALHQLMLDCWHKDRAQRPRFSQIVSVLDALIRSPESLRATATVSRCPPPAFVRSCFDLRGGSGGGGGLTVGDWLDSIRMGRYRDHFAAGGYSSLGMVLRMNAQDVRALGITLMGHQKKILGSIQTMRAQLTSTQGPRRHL
Chain of Platelet-derived growth factor receptor alpha (P16234 whole entry): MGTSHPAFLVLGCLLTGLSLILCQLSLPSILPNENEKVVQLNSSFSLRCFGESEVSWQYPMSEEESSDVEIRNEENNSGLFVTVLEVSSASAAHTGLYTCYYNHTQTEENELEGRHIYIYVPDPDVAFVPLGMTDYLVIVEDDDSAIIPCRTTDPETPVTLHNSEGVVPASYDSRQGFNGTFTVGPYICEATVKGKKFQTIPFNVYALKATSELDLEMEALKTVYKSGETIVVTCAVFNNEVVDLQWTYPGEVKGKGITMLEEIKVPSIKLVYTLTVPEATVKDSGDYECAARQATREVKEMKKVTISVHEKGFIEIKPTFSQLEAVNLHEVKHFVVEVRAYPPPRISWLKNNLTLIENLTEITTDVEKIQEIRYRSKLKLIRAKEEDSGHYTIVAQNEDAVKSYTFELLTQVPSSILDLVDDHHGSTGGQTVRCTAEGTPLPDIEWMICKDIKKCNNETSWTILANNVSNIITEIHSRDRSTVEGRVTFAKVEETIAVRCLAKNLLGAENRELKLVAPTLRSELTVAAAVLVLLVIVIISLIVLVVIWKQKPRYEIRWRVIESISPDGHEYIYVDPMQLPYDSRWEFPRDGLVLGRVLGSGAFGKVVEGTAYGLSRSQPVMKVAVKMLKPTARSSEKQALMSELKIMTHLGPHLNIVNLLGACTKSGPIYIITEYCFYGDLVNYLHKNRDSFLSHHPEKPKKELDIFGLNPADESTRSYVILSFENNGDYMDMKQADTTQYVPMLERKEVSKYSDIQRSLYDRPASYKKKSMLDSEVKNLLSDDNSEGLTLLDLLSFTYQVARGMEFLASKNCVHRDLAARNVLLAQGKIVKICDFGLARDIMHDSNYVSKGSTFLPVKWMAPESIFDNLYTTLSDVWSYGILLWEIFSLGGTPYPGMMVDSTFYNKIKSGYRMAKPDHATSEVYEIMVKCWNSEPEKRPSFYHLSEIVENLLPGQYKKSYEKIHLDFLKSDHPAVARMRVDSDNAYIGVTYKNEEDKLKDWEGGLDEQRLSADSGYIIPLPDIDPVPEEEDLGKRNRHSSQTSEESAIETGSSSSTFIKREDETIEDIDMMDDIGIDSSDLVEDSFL
Chain of Platelet-derived growth factor receptor beta (P09619 whole entry): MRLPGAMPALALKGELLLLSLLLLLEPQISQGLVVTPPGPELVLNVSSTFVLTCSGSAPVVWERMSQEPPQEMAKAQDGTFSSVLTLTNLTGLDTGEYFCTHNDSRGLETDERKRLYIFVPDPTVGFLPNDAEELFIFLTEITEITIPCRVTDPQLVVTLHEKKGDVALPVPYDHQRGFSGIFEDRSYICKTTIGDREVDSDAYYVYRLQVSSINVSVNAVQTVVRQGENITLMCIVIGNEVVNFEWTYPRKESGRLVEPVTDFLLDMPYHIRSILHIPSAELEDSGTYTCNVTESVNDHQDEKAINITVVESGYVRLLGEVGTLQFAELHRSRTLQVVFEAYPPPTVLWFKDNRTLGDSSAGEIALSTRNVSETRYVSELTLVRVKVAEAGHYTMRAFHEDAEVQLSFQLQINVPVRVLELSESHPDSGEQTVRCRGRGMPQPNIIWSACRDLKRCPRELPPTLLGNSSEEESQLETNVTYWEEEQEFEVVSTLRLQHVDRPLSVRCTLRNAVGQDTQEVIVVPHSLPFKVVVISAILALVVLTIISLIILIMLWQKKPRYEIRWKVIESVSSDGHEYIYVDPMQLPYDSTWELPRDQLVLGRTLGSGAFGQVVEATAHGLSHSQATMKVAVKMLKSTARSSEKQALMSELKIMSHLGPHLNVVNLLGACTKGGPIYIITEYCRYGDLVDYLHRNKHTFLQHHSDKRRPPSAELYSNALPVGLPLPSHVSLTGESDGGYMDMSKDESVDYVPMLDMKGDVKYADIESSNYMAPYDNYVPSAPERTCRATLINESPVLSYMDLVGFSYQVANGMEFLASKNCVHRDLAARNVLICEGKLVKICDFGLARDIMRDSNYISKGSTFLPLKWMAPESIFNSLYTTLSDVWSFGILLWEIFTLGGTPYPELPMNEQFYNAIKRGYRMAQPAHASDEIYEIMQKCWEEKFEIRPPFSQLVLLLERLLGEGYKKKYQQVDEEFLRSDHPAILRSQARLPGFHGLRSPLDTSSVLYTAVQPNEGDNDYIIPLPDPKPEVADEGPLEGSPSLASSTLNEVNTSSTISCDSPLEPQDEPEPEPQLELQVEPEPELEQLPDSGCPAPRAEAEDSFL
Chain of Epidermal growth factor receptor (P00533 whole entry, the tested form may be a part): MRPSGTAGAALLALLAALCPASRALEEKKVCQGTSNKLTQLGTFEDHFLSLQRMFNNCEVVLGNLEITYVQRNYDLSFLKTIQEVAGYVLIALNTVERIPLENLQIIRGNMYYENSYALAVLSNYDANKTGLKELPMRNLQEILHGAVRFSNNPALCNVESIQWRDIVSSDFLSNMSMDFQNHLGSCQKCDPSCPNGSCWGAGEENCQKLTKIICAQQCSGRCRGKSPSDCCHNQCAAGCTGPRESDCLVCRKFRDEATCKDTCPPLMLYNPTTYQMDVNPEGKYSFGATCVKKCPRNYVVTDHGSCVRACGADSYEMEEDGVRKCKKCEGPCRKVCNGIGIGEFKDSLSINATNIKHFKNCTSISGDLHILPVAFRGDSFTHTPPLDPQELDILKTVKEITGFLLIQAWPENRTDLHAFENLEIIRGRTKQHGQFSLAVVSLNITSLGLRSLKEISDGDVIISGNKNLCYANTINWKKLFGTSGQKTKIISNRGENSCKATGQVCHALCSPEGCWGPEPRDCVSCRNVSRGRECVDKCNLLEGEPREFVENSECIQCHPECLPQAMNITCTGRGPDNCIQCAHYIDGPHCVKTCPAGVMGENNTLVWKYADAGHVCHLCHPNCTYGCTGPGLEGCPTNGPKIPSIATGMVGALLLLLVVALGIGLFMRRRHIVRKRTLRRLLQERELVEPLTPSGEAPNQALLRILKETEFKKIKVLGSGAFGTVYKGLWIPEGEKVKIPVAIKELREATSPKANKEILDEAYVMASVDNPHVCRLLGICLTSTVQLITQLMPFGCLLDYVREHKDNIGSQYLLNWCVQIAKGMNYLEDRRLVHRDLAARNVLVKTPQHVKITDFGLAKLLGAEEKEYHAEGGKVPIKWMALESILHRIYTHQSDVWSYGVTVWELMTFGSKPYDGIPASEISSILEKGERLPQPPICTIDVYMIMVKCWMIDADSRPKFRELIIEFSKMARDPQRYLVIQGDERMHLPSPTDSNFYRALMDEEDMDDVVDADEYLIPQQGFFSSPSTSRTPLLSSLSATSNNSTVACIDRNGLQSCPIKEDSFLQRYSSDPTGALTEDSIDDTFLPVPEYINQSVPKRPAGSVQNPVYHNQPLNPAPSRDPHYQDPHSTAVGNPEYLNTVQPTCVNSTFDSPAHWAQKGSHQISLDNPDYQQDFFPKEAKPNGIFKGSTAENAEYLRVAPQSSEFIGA

IC50 [1]: 0.36 µM
AUC [2]: 6.462 µg·h/mL
half-life [3]: 1.08 h
bioavailability [4]: 44.4%
IC50 [5]: 0.074 µM
IC50 [6]: 0.106 µM
IC50 [7]: 0.167 µM
inhibition [8]: > 90%
inhibition [9]: > 90%
inhibition [10]: > 90%
inhibition [11]: > 90%
Ratio IC50 [18]: 10 to 35
Ratio IC50 [19]: 10 to 35
Compound: CCC(=O)N1CC[C@H](N2C(=O)N(c3cc(OC)ccc3Cl)Cc3cnc(Nc4ccc(N5CCN(C6COC6)CC5)c(C)c4)nc32)C1
inhibition at 0.625 µM [12]: 44.5%
inhibition at 1.25 µM [13]: 52.7%
inhibition at 2.5 µM [14]: 60.6%
Activity [15]: Dose-dependent effect
inhibition at 0.016 µM [16]: 63.4%
inhibition at 0.08 µM [17]: 70%
inhibition [20]: Dose-dependent effect
